ChEMBL document CHEMBL1811870, “Synthesis, gp120 binding and anti-HIV activity of fatty acid esters of 1,1-linked disaccharides” (Bioorg Med Chem, 2011)
Activity calls are given as the source filed them. No cut-off for these calls is given here.

Key:
[1] = Cytotoxicity against human TZM-bl cells up to 200 uM after 24 hrs by MTS assay; assay type: cell-based
Method in brief: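 TZM-bl cells were seeded and left overnight, then exposed to serial dilutions starting at 200 μM for 24 h. MTS dye reduction was read as OD at 490 nm and normalized to cells in medium only.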

[2] = system: Human immunodeficiency virus; assay: Antiviral activity against HIV NL-Lai infected in human TZM-bl cells assessed as inhibition of viral infection at 100 uM treated before viral infection measured after 24 hrs by luciferase assay; assay type: functional, organism-based
Method in brief: (§1)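 TZM-bl cells infected with NL-Lai (X4) virus. Compounds at 100 μM were given either before infection or 4 h after infection. In the post-infection arm, unbound virus was washed off with PBS and fresh medium containing compound was added. T20 and AMD3100 controls were used at 2 μM. Luciferase was read 24 h later. Mean ± SD of triplicates.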

[3] = Critical micelle concentration of the compound; assay type: physicochemical
Method in brief: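 Glycolipid stocks in hexane:chloroform:ethanol (11:5:4) were injected 1:1000 into water, with surface tension recorded continuously on a microtensiometer. CMC was taken as the concentration above which surface tension no longer fell. Measured in triplicate.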

[4] = system: Human immunodeficiency virus 1; assay: Binding affinity to HIV1 3B R15K V3 loop of gp-120 using monomolecular film after 2 to 3 hrs by microtensiometer analysis
Method in brief: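 Glycolipid monolayers spread from hexane-chloroform-ethanol onto a pure water subphase at various initial surface pressures, with 5 min allowed for solvent evaporation, at 20°C ± 1°C. Critical pressure of insertion extrapolated to zero Δπ; surface pressure accuracy ± 0.25 mN/m.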

[5] = system: Human immunodeficiency virus; assay: Antiviral activity against HIV NL-Lai infected in human TZM-bl cells assessed as inhibition of viral infection after 24 hrs by luciferase assay; assay type: functional, organism-based; conditions: Human immunodeficiency virus 1, NL-Lai
Method in brief: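 TZM-bl cells (2×10^4/well) adhered overnight, then infected with X4 NL-Lai virus (from 293T transfection, titered on TZM-bl) with 20 μg/mL DEAE dextran and serial dilutions of compound. Luciferase read 24 h post infection and normalized to virus-only wells. IC50 taken from curve fit of data pooled from at least three independent experiments.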

[6] = system: Human immunodeficiency virus; assay: Antiviral activity against HIV NL-Lai infected in human TZM-bl cells assessed as inhibition of viral infection at 100 uM treated 4 hrs after viral infection measured after 24 hrs by luciferase assay; assay type: functional, organism-based; method in brief: as §1

Compound	Activity [1]	inhibition [2]	CMC [3] [µM]	CPI [4] [mN/meter]	IC50 [5] [µM]	inhibition [6]
CCCCCCCCCCCCCCCC(=O)O[C@@H]1[C@H](O)[C@@H](O[C@@H]2O[C@H](CO)[C@H](O)[C@H](O)[C@H]2O)O[C@H](CO)[C@H]1O	Non-toxic	Active	12	18	76	inactive
CCCCCCCCCCCC(=O)OCC(O)CO (centres undefined) [GLYCEROL MONOLAURATE]	–	–	–	–	> 100	–
CCCCCCCCCCCCCCCC(=O)OC[C@H]1O[C@H](O[C@@H]2O[C@H](CO)[C@H](O)[C@H](O)[C@H]2O)[C@@H](O)[C@@H](O)[C@@H]1OC(=O)CCCCCCCCCCCCCCC	Non-toxic	–	–	18	> 100	–
CCCCCCCCCCCCCCCC(=O)OC[C@H]1O[C@H](O[C@@H]2O[C@H](CO)[C@H](O)[C@H](O)[C@H]2O)[C@@H](O)[C@@H](O)[C@@H]1O	Non-toxic	–	9.8	18	> 100	–
CCCCCCCCCCCCCCCC(=O)OC[C@H]1O[C@H](OC)[C@@H](O)[C@@H](O)[C@@H]1O	Non-toxic	–	13	18	> 100	–
c1cc(CN2CCCNCCNCCCNCC2)ccc1CN1CCCNCCNCCCNCC1	–	Active	–	–	–	inactive
CCCCCCCCCCCCCCCC(=O)OC[C@H]1O[C@H](O[C@H]2O[C@H](CO)[C@H](O)[C@H](O)[C@H]2O)[C@@H](O)[C@@H](O)[C@@H]1O	Non-toxic	Active	–	–	48.4	inactive
CCCCCCCCCCCCCCCC(=O)OC[C@H]1O[C@H](OC)[C@@H](O)[C@@H](O)[C@@H]1OC(=O)CCCCCCCCCCCCCCC	Non-toxic	–	–	18	> 100	–
CCCCCCCCCCCCCCCC(=O)OC[C@H]1O[C@H](O[C@@H]2O[C@H](CO)[C@@H](O)[C@H](O)[C@H]2O)[C@@H](O)[C@@H](O)[C@@H]1O	Non-toxic	Active	10	18	52.5	inactive
CCCCCCCCCCCCC/C=C/[C@@H](O)[C@H](CO[C@@H]1O[C@H](CO)[C@H](O)[C@H](O)[C@H]1O)NC(=O)C(O)CCCCCCCCCCCCCCCCCCCCCC (some centres undefined)	Non-toxic	–	–	22	–	–
CCCCCCCCCCCCCCCCO[C@@H]1O[C@H](CO)C(O)[C@H](O)[C@H]1O (single isomer, unassigned)	Non-toxic	Active	–	–	43.5	inactive
